# CYP2C19 act = activators of human cytochrome P450 2C19. recombinant CYP2C19, luciferin-H EGE luminescence; active compounds read high; 0 = fully inhibited enzyme, 1 = untreated enzyme. activation factor at 5 µM. 96,000 tested, under 10 active. AID 1025;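 active = activation factor of at least 2 at 5 µM in the primary screen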;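 also: 0 = wells with 2.5 mM tranylcypromine and 1 = vehicle-only wells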
# CYP2C19 inh = blocks human cytochrome P450 2C19. P33261. CYP2C19 Supersomes, luciferin-H EGE luminescence, 30 min. inhibition, % at 5 µM. 96,000 compounds, 21% hits;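 active = CYP2C19 inhibition above a set limit at 5 µM in the primary screen, cut at about 50% in these data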;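 also: plate controls were negative control wells for no effect and 2.5 mM tranylcypromine positive control for full effect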
# CYP2C9 activ = CYP2C9 (human) activation; P11712; recombinant CYP2C9, luciferin-H conversion, luminescence; active compounds read high; factor 1 = untreated enzyme, 0 = blocked; activation factor at 5 µM; 96,000 compounds, 1.4% hits;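 active = activation factor of 2 or more for CYP2C9 at a 5 µM dose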;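 also: 0 = sulfaphenazole-blocked wells and 1 = vehicle-only wells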
# Target sequence (P11712 whole entry, looked up): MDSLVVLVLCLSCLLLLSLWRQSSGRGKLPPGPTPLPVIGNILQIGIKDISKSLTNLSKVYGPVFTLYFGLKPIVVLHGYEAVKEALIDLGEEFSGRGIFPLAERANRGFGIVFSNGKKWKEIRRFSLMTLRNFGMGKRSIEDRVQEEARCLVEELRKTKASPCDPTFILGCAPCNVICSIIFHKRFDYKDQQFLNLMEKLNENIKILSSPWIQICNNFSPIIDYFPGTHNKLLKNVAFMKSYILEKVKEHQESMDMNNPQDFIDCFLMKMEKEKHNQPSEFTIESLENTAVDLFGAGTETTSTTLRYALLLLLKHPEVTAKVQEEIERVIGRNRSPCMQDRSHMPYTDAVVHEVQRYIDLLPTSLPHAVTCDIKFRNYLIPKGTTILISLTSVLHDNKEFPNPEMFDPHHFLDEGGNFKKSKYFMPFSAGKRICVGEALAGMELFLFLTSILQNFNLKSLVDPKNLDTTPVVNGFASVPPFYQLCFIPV
# Rev-RRE block = disrupts HIV-1 Rev binding to RRE RNA. inhibition, % at 8 µM. Rev peptide-RRE RNA binding, FRET. 97,000 compounds, 0.79% hits. P05866;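 active = inhibition above the screen-wide mean plus 3 SD, cut at about 35% in these data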;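 also: 0% = median DMSO wells and 100% = median Neomycin B control wells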
# Target sequence (P05866 whole entry, looked up): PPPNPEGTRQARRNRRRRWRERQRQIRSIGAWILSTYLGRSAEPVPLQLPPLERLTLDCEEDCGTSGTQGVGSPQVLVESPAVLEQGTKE
#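 System: Cy5-labelled duplex RRE RNA binding fluorescein-labelled HIV Rev peptide; Signal: fluorescein-to-Cy5 FRET, 480 nm excitation; Also added: labelled Rev peptide; Compound: one concentration, 8 µM nominal; Buffer or medium: HEPES pH 7.5 salt buffer with EDTA; Read-out: % inhibition of FRET ratio versus controls; Schedule: 5 min preincubation and 15 min binding, 25 °C.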
# CYP2C9 inh = human CYP2C9 inhibition; inhibition, % at 5 µM; CYP2C9 Supersomes, luciferin-H conversion, luminescence; AID 777; P11712; 96,000 compounds, 20% hits;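 active = blocking of liver enzyme CYP2C9 beyond about 50% at 5 µM, limit read from the data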
# Cav32 inh = blocks human Cav3.2 T-type calcium channel; 100,000 compounds, 4% hits; O95180; AID 449739; B-score at 10 µM; Cav3.2-expressing cells, Fluo-4 calcium fluorescence FDSS; active compounds read low;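 active = single-dose well whose peak fluorescence ratio is a statistical outlier from its plate by either plate-standardised score or position-corrected B-score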
# Starred values were filed as active, the others as inactive; nt = not tested or not shown; [ ] = dose if it differs, or a comment. Rows were chosen to be rich in hits. Some 27% of all compounds tested hit in one or more screens of this group.
SMILES,CYP2C19 act,CYP2C19 inh,CYP2C9 activ,Rev-RRE block,CYP2C9 inh,Cav32 inh
Cc1ccc(SCC(=O)NCCN2C(=O)CSC2=O)cc1C,0,97.0*,1.3,5.8,-28.1,-0.712
Cn1nc(OC(=O)Nc2ccc(F)cc2)cc1C(F)(F)F,1,2.5,0.9,15.0,13.4,0.293
CC12CC(NC(=O)N1c1cccc(C(=O)N3CCN(c4ccccc4)CC3)c1)c1ccccc1O2 (stereo not given),0.4,57.9*,0.5,-0.7,53.0*,-5.4*
CC1Cc2ccccc2N1C(=O)C1CCCN(S(=O)(=O)c2cccc3cccnc23)C1 (stereo not given),0.2,78.3*,0.7,10.4,26.8,-1.97
CSc1nncn1/N=C/c1ccccc1F,0.9,14.4,0.4,-0.6,58.1*,0.523
CCSc1nnnn1-c1ccccc1,0.7,31.7,0.9,2.9,9.3,-0.411
COc1cccc(OCc2nc3ccccc3c(=O)n2N)c1,0.7,30.5,0.9,1.1,11.7,-0.158
CC(C)OP(=O)(OC(C)C)C(NC(=O)c1cccc([N+](=O)[O-])c1)C(N)=O (stereo not given),0.9,5.8,0.8,1.8,17.8,0.00349
Cc1cc(Nc2ccc(Cl)cc2)n(-c2ccccc2)n1,0.4,58.6*,0.3,6.4,69.7*,0.631
CCS(=O)(=O)Nc1ccc(C(=O)c2ccccc2)cc1,nt,nt,nt,2.8,nt,-0.00187
Cc1ccc(CCNC(=O)C2CCCN(S(=O)(=O)c3c(C)noc3C)C2)cc1 (stereo not given),0.9,13.6,0.6,8.2,43.4,0.566
COc1ccc(/C=C(/C(=O)c2ccc(Cl)cc2Cl)n2cncn2)cc1,0.2,77.2*,0.1,9.2,91.2*,-1.9
Cc1ccccc1NC(=S)NNC(=O)c1csc2c1CCC(C)C2 (stereo not given),0,97.9*,0.3,-0.8,66.3*,-2.49
Cc1cc2occ(CC(=O)NC3=NCCS3)c2cc1C(C)C,0.7,26.3,1.2,13.7,-19.9,-1.26
CCC(O)c1cc2c(cc1NC(=O)c1ccc(C)cc1)OCCO2 (stereo not given),0.4,63.8*,0.2,-1.7,76.5*,0.0349
O=c1[nH]c(C2CCCN(S(=O)(=O)c3ccccc3)C2)nc2c1nnn2Cc1ccccc1F (stereo not given),nt,nt,nt,nt,nt,0.203
CCOC(=O)c1ccc(NC(=O)CSc2nc3c(c(=O)n2C)SC(C)C3)cc1 (stereo not given),0.5,45.8,0.5,5.2,51.2*,-1.9
COc1ccc(-c2cc(=O)oc3cc(OC(C)C(=O)O)ccc23)cc1 (stereo not given),1,0.6,0.7,9.9,26.8,0.071
O=C(/C=C/Nc1cccc([N+](=O)[O-])c1)c1cccs1,0.7,29.6,0.3,12.1,70.7*,-0.0675
N#Cc1cc2c(nc1SCC1COc3ccccc3O1)CCC2 (stereo not given),0.8,23.2,0.7,6.7,33.9,-6.24*
O=C(NCC1CCCO1)C1CC(c2ccccc2Cl)=NO1 (stereo not given),0.4,56.1*,4.2*,4.8,-318.0,0.314
CCOc1ccc(C(Nc2ccc(C)cc2)P2(=O)OCCCO2)cc1 (stereo not given),0.8,21.6,1.3,0.2,-26.3,0.0639
O=C(Nc1ccccn1)c1ccc(COc2ccccc2Cl)o1,nt,nt,nt,7.4,nt,-1.06
CCOC(=O)SC1=N/C(=C\c2ccc(N(C)C)cc2)C(=O)S1,0.9,10.0,0.3,101.4*[fluorescence artefact?],68.0*,nt
COc1ccc(N(CC(=O)N2c3ccccc3CC2C)S(=O)(=O)c2c(C)nn(C)c2C)cc1 (stereo not given),0.2,79.8*,0.2,1.3,77.3*,-0.367
SMILES,CYP2C19 act,CYP2C19 inh,CYP2C9 activ,Rev-RRE block,CYP2C9 inh,Cav32 inh
CCC1(CC)C(=O)NC(=O)NC1=NCCc1c[nH]c2ccccc12,0.7,33.8,0.8,3.4,21.2,1.07
COc1ccc(-c2coc3cc(O)ccc3c2=O)cc1OC,0.9,5.4,2.1*,2.5,-106.3,0.373
COc1ccc(NC(=O)N2CCC(c3ccccc3)C2)c(OC)c1 (stereo not given),0.1,85.2*,2.1*,7.2,-109.1,-0.571
COc1ccc(NC(=O)N[C@@H](CCSC)C(=O)O)cc1Cl,0.9,14.2,1,11.0,-0.9,0.169
Cc1cccc(Cn2cnc3c(nnn3Cc3ccc(F)cc3)c2=O)c1,0.4,57.9*,2.5*,15.6,-152.9,-2.68
NC(=O)C1CCN(C(c2ccccc2Cl)c2nnnn2Cc2ccc3c(c2)OCO3)CC1 (stereo not given),0.2,81.1*,0.3,5.1,68.1*,0.874
Cc1cc(C)cc(NC(=O)c2nccnc2C(=O)O)c1,0.8,17.9,0.8,3.3,17.9,-0.247
COc1ccc(S(=O)(=O)N[C@H](C(=O)O)C(C)C)cc1,1.2,-15.6,1.1,5.7,-9.9,0.236
CCOC(=O)c1cnc2ccc(OCC)cc2c1N1CCN(c2ccccc2OC)CC1,0.2,76.8*,0.1,5.4,94.0*,-0.64
CCCc1cc(Nc2ccccc2OCC)n2ncnc2n1,0.6,39.7,1,-1.4,2.7,0.073
CCOC(=O)C1=C(C)OC(N)=C(C#N)C1c1ccc(C)o1 (stereo not given),0,97.6*,0.4,9.7,57.5*,-0.241
Cc1cc(C)c(S(=O)(=O)N2CCN=C2c2ccccc2)cc1C,0.4,59.9*,1.5,6.6,-47.3,-0.193
Cc1ccc(C)n1-c1sc2c(c1C#N)CCC(C)C2 (stereo not given),0.9,6.4,0.9,-1.9,6.9,-0.769
COc1ccc(C(=O)NCCCn2ccnc2)cc1,0.1,89.0*,0.7,-0.1,28.2,0.00988
CCN(CC)C(=O)N1CCN(S(=O)(=O)c2ccc(C)c(C)c2)CC1,0,98.0*,2.2*,0.3,-122.8,0.172
COCCNC(=O)Cn1nc(C(F)(F)F)c(Cl)c1C,0.6,40.3,0.8,1.8,19.0,nt
Cc1ccc(/C=C/C2=Cc3c(sc(NC(=O)CSc4n[nH]c(N)n4)c3C#N)C(C)(C)C2)o1,0.8,20.2,0.1,47.4*,90.6*,0.992
Cc1c(C(=O)OCC(=O)c2ccc3c(c2)OCCO3)oc2ccccc12,0.9,14.4,1.5,9.3,-50.4,-2.25
CC1(C)NC(=O)N(CC(O)CN2C(=O)NC(C)(C)C2=O)C1=O,1,-4.7,1,8.5,1.1,0.541
Cc1cc2c(cc1C)NC(c1c(C)n(C)n(-c3ccccc3)c1=O)C1=C(CC(C)(C)CC1=O)N2 (stereo not given),1.1,-6.4,1.2,107.2*[fluorescence artefact?],-16.9,-0.906
O=C(O)CCS(=O)(=O)c1cccc2cccnc12,1.1,-6.1,1,1.1,1.3,1.25
O=C(NC1CCCCC1)NC1CCN(C(=S)NCc2ccco2)CC1,0.8,15.1,0.9,0.1,12.8,0.953
CCOC(=O)C1CCCN(C(=O)Nc2ccccc2)C1 (stereo not given),0.6,43.3,0.9,11.1,5.9,0.789
COCCCn1c(SCc2cc(=O)[nH]c3ccccc23)nnc1-c1ccco1,1,-0.1,1.1,-0.4,-10.6,0.00426

# Bioassay records from PubChem BioAssay.
